These results are taken from PMC3867294 (Biochemical and biophysical research communications, 2013).

Series [1] deals with LPS-mediated inflammation in rats. In kind it is in vivo. Conditions: n=3 rats/group.
For series [2] the test system is unchanged. Description: Protocol 1: plasma cytokines. The format is in vivo, Sprague-Dawley rats.
Series [3] has as its system liver inflammation in endotoxemic rats. Put plainly: Liver histology. In kind it is in vivo, Sprague-Dawley rats. Conditions: 2.5 mg/kg mR18L i.p. without LPS; H&E sections; n=3. The gist of the method:
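Male Sprague-Dawley rats received test compound 2.5 mg/kg i.p., with or without LPS 5 mg/kg i.p. one minute before, and were killed at 2 h. Liver was formalin-fixed, paraffin-embedded, cut at 5 μm and H&E-stained. A blinded pathologist scored it subjectively. Segmented neutrophils were counted at x40, 30 fields from 10 random portal areas. n=3 control, n=4 LPS groups.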

In a further series the test system is iNOS (NOS2) in rat liver. Description: iNOS expression in liver tissue by immunoblotting. In kind it is in vivo, Sprague-Dawley rats. Conditions: 2.5 mg/kg mR18L with 5 mg/kg LPS; 2h post LPS; immunoblot, n=6 in LPS groups; P<0.05 vs LPS alone. In general terms: In western blotting, separated proteins are transferred to a membrane and probed.
Series [4] deals with endotoxin activity of LPS. Put plainly: Endotoxin activity in rat plasma by LAL assay, protocol 1. In kind it is in vivo, Sprague-Dawley rats. To be noted: 2h post 5 mg/kg LPS and 2.5 mg/kg mR18L, n=5-7/group, P<0.05 vs LPS alone. Put shortly: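 Adult male Sprague-Dawley rats (322±8 g) got E. coli 026:B6 LPS at 5 mg/kg i.p. and, one minute later, test compound at 2.5 mg/kg i.p. at a different site. Rats were killed at 2 h and the plasma was frozen. Endotoxin activity was read by kinetic-colorimetric LAL assay, n=5–7/group. Groups were compared by one-way ANOVA with Bonferroni, mean±SEM.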

For series [5], the system named is LPS-mediated inflammation in rats. Put plainly: Protocol 2: mR18L one hour post LPS, rat plasma at 6h post LPS. In kind it is in vivo, Sprague-Dawley rats. To be noted: 2.5 mg/kg mR18L one hour post 5 mg/kg LPS. Put shortly: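 Rats got LPS (E. coli 026:B6, 5 mg/kg i.p.), then test compound 2.5 mg/kg one hour later; n=5/group. Plasma was taken at baseline and 6 h. Measures: cholesterol and triglycerides by kit; IL-6 and IL-10 by ELISA; endotoxin by kinetic LAL. PON1 was read as paraoxon-driven 4-nitrophenol release at 405 nm. Tests: paired t-test vs baseline, unpaired vs LPS.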

Series [6] relates to atherosclerosis and plasma cholesterol in mouse models. To be noted: oral and intravenous administration; cited from earlier work.
For series [7] the following is noted: cited from earlier work.
A further series relates to hepatocytes. To be noted: in-vitro; cited from earlier work.
The mark [8] stands for this setting: 2.5 mg/kg mR18L i.p. one minute post 5 mg/kg LPS, 2h post LPS, n=5-7 rats/group.

As to “Ac-GFRRFLGSWARIYRAFVG-NH2 [mR18L, Ac-G-F-R-R-F-L-G-S-W-A-R-I-Y-R-A-F-V-G-NH2]”, the “tolerance to mR18L” value in series [1] (1, 2.5 and 5 mg/kg mR18L i.p. one minute post 5 mg/kg LPS i.p.) was “All rats demonstrated tolerance”. In addition, the “LPS-mediated plasma elevation of TNF-α” value in series [1] (starting at the lowest tested dose of 1 mg/kg mR18L i.p., 5 mg/kg LPS) is listed as “significantly reduced”. Also, in [2] (setting [8]), the “LPS-mediated elevation of plasma IL-6” value is listed as “significantly reduced”, the “LPS-mediated elevation of plasma TNF-α” value is listed as “significantly reduced” and the “plasma anti-inflammatory cytokine IL-10” value was “without significantly reducing”. For the same substance, the “normal levels of TNF-α, IL-6 and IL-10 in rat plasma, mR18L administered alone” value in [2] (2.5 mg/kg mR18L i.p. without LPS, 2h, n=5 rats/control group) is “no effects”. For the same substance, the “liver morphology and histology, mR18L alone” value in series [3] is “normal morphological and histological features without signs of inflammation or tissue damage”. In the series on iNOS (NOS2) in rat liver, the “LPS-mediated iNOS elevation in liver” value is given as “reduced”. The “endotoxin activity in plasma of LPS-treated rats” value in series [4] is reported as “significantly reduced”. The “increase of plasma PON1 activity in LPS-treated rats” value in series [5] (n=5, P<0.05 vs baseline) was found to be 15%. Moreover, in series [5] (n=5 rats/group), the “LPS-mediated elevation of plasma triglyceride” value is “reduced” and the plasma cholesterol result is “not affecting”. In series [5] (n=5 rats/group, vs LPS), the “reduction of plasma levels of IL-6” value turned out to be 57% and the “reduction of plasma levels of IL-10” value was 38%. Moreover, the “increase of IL-10 to IL-6 ratio” value in series [5] (not shown) is 24%. Besides, the “reduction of plasma endotoxin activity” value in [5] (LAL assay, n=5 rats/group, vs LPS) stood at 30%. For the same substance, in [6], the atherosclerotic lesion formation entry is on record as “inhibited” and the “plasma cholesterol levels, mainly VLDL” value was “decreased”. Further, the “lytic properties relative to 18L” value in series [7] is given as “substantially reduced lytic properties”. Further, the “uptake of atherogenic lipoproteins by hepatocytes” value in the series on hepatocytes is reported as “able to enhance uptake”.
